According to ChEMBL document CHEMBL1126828, “Structure-activity relationships of trans-3,4-dimethyl-4-(3-hydroxyphenyl)piperidine antagonists for mu- and kappa-opioid receptors” (J Med Chem, 1993):
Calls of active or inactive are those of the source. The rule behind the calls is not given here.

What was measured:
[1] = biological target: Mu-type opioid receptor (Mus musculus) (UniProt P42866); assay: Antagonism of opioid analgesia using a mouse writhing model to block morphine ([…]) induced mu-opioid receptor (subcutaneously dosed); format: functional, organism-based
[2] = biological target: Kappa-type opioid receptor (Mus musculus) (UniProt P33534); assay: Antagonism of opioid analgesia using a mouse writhing model to block U-50,488 ([…]) induced kappa-opioid receptor subcutaneously; format: functional, organism-based
[3] = biological target: T1, Mu-type opioid receptor (Rattus norvegicus, UniProt P33535); assay: Binding affinity towards mu opioid receptor by displacement of [3H]NAL from rat brain homogenates; format: tissue-based
[4] = biological target: Kappa-type opioid receptor (Rattus norvegicus) (UniProt P34975); assay: Tested for the antagonism of kappa opioid receptor diuresis at a dose of 0.08 mg/kg subcutaneously; format: functional, organism-based; design: dose 0.08 mg/kg
Summary of the method: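 Male Long-Evans hooded rats (350-500 g), bremazocine HCl 0.08 mg/kg sc to induce diuresis, test antagonist sc at once on opposite side; metabolism cages, urine volume at 2 and 5 h. Three rats per dose, doses varied 2-fold; AD50 = dose halving 5-h urination.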

[5] = biological target: T1, Mu-type opioid receptor; assay: Binding affinity towards mu-opioid receptor by displacement of [3H]NAL at 100 nM from rat brain homogenates; format: tissue-based
[6] = biological target: T1, Mu-type opioid receptor; assay: Binding affinity towards mu-opioid receptor by displacement of [3H]NAL at 10 nM from rat brain homogenates; format: tissue-based
[7] = biological target: T2, Kappa-type opioid receptor (Cavia porcellus, UniProt P41144); assay: Binding affinity towards kappa-opioid receptor by displacement of [3H]-EKC at from guinea pig cortical tissue
[8] = biological target: Mu-type opioid receptor (Mus musculus) (UniProt P42866); conditions: 0.08 mg/kg
[9] = biological target: T2, Kappa-type opioid receptor; assay: Binding affinity towards kappa-opioid receptor by displacement of [3H]EKC from guinea pig cortical tissue
Summary of the method: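 Guinea pig cortical washed crude synaptosomal membranes (stored -125 °C) in modified Krebs-HEPES pH 7.4; 1.0 nM [3H]ethylketocyclazocine, 100 nM fentanyl and 100 nM D-Ala2-D-Leu5-enkephalin to block mu/delta sites; 37 °C, 45 min. Nonspecific: 1000 nM unlabeled EKC. GF-C filtration, ice-cold washes, scintillation counting. Ki from at least six concentrations in triplicate, by regression.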

Sequence of Mu-type opioid receptor (Mus musculus) (P42866 whole entry): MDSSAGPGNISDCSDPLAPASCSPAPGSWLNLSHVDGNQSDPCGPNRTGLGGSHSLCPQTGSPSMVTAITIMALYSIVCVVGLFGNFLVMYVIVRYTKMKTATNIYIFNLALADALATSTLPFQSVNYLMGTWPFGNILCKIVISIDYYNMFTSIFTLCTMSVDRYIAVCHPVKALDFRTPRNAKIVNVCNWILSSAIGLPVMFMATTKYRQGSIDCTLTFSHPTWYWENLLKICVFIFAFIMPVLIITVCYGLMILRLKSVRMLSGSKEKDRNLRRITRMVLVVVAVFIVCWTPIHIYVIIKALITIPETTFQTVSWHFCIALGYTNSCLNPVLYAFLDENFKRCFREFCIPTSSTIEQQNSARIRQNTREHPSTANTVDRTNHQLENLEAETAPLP
T1 sequence (P33535 whole entry): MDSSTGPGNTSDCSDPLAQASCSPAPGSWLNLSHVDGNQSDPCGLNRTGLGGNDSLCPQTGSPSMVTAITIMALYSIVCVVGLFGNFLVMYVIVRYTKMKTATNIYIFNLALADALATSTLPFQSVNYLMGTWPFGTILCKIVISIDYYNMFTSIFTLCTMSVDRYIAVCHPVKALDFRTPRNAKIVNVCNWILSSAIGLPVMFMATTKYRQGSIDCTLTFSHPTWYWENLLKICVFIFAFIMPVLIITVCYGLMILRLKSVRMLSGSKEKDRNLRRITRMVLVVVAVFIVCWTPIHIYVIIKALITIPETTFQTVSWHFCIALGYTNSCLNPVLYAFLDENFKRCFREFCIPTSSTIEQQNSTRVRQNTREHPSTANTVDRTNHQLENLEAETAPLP
Sequence of Kappa-type opioid receptor (Mus musculus) (P33534 whole entry): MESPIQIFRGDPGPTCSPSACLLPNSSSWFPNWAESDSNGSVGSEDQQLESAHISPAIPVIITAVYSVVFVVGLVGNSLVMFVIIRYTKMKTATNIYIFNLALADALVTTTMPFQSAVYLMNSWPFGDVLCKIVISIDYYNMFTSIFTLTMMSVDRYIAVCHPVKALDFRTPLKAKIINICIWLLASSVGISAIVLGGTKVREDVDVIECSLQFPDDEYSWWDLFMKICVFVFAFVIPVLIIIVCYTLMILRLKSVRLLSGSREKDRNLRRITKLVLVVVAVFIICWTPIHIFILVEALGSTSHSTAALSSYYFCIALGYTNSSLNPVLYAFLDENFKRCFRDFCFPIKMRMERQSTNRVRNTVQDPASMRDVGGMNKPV
T2 sequence (P41144 whole entry): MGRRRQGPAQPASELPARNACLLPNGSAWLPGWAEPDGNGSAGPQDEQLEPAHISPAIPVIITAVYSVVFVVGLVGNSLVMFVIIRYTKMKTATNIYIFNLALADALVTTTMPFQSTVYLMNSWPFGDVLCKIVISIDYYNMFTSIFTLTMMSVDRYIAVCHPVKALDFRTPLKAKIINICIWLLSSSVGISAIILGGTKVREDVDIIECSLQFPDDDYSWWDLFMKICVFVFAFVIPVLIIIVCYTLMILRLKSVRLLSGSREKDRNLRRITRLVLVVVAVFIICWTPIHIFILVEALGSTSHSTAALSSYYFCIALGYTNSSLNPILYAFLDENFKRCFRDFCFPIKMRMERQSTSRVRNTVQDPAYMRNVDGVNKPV
Sequence of Kappa-type opioid receptor (Rattus norvegicus) (P34975 whole entry): as the sequence (P33534 whole entry) above, with D11E, S17A, S51P, A308V counted along it

Row | Compound | AD50 [1] | AD50 [2] | Ki [3] | AD50 [4] | Ki [5] | Ki [6] | Ki [7] | AD50 [8] | Ki [9]
1 | COc1ccccc1CCCN1CC[C@@](C)(c2cccc(O)c2)[C@@H](C)C1 | 0.18 mg/kg | > 0.64 mg/kg | 0.00095 µM | 2.2 mg/kg |  |  |  |  | 
2 | C[C@H]1CN(CC(O)Cc2ccccc2)CC[C@@]1(C)c1cccc(O)c1 (stereo partly drawn) | 0.27 mg/kg | 0.85 mg/kg |  | 3.7 mg/kg | 0.1 µM | 0.088 µM |  |  | 
3 | C[C@@H]1CN(CCCc2cccs2)CC[C@]1(C)c1cccc(O)c1 |  |  | 0.0018 µM |  |  |  | 0.013 µM |  | 
4 | CCCCCCCN1CC[C@@](C)(c2cccc(O)c2)[C@@H](C)C1 |  |  | 0.00062 µM |  |  |  |  |  | 
5 | C[C@H]1CN(CCc2cccc3ccccc23)CC[C@@]1(C)c1cccc(O)c1 | 0.08 mg/kg | 0.51 mg/kg |  | > 5 mg/kg |  | 0.0011 µM |  |  | 
6 | C[C@H]1CN(CCc2ccccc2)CC[C@@]1(C)c1cccc(O)c1 | 0.16 mg/kg | 1.4 mg/kg |  | 1.8 mg/kg |  |  |  |  | 
7 | C[C@H]1CN(CCc2ccc(Cl)c(Cl)c2)CC[C@@]1(C)c1cccc(O)c1 |  |  |  |  | 0.09 µM | 0.05 µM |  | inactive | 
8 | C[C@H]1CN(CCC(=O)c2cccs2)CC[C@@]1(C)c1cccc(O)c1 |  |  | 0.0015 µM |  |  |  | 0.015 µM |  | 
9 | CCN1CC[C@@](C)(c2cccc(O)c2)[C@@H](C)C1 | > 1.25 mg/kg | > 1.25 mg/kg | 0.052 µM |  |  |  | 0.018 µM |  | 
10 | C[C@H]1CN(CCCc2cccs2)CC[C@@]1(C)c1cccc(O)c1 (stereo in doubt; 42) [listing 1 of 2 here] |  |  | 0.0002 µM |  |  |  | 0.0033 µM |  | 
11 | C[C@@H]1CN(CCC(=O)c2ccccc2)CC[C@]1(C)c1cccc(O)c1 |  |  | 0.012 µM |  |  |  | 0.318 µM |  | 
12 | C[C@H]1CN(CCc2cccc(F)c2)CC[C@@]1(C)c1cccc(O)c1 | 0.14 mg/kg | 0.84 mg/kg |  | 1.4 mg/kg |  | 0.0032 µM |  |  | 
13 | C[C@H]1CN(CC2CC2)CC[C@@]1(C)c1cccc(O)c1 | 1.3 mg/kg | 6.1 mg/kg | 0.021 µM |  |  |  |  |  | 
14 | C[C@H]1CN(CCCc2cccs2)CC[C@@]1(C)c1cccc(O)c1 (stereo in doubt; 41) [listing 1 of 2 here] |  | 0.3 mg/kg |  |  |  |  |  |  | 
15 | C[C@H]1CN(CCCc2cccs2)CC[C@@]1(C)c1cccc(O)c1 (stereo in doubt; 42) [listing 2 of 2 here] | 0.03 mg/kg | 0.25 mg/kg |  |  |  |  |  |  | 
16 | C[C@H]1CN(C)CC[C@@]1(C)c1cccc(O)c1 | 0.74 mg/kg |  | 0.08 µM | > 10 mg/kg |  |  | 0.833 µM |  | 
17 | CC(CCCN1CC[C@@](C)(c2cccc(O)c2)[C@@H](C)C1)c1ccccc1 (stereo partly drawn) | 0.25 mg/kg | 0.91 mg/kg |  | 8.4 mg/kg | 0.1 µM | 0.063 µM |  |  | 
18 | C[C@H]1CN(CCCc2ccco2)CC[C@@]1(C)c1cccc(O)c1 | 0.08 mg/kg | 0.26 mg/kg | 0.0014 µM |  |  |  | 0.014 µM |  | 
19 | Cc1cccc(CCN2CC[C@@](C)(c3cccc(O)c3)[C@@H](C)C2)c1 | 0.27 mg/kg | 0.95 mg/kg |  | 5.7 mg/kg | 0.1 µM | 0.083 µM |  |  | 
20 | C[C@H]1CN(CC(O)c2ccccc2)CC[C@@]1(C)c1cccc(O)c1 (stereo partly drawn) | 2.4 mg/kg | 11.8 mg/kg |  | 6.9 mg/kg | 0.097 µM | 0.048 µM |  |  | 
21 | C[C@H]1CN(CCC(=O)c2ccccc2)CC[C@@]1(C)c1cccc(O)c1 (stereo in doubt; 8) |  |  | 0.0036 µM |  |  |  | 0.163 µM |  | 
22 | C[C@H]1CN(Cc2ccoc2)CC[C@@]1(C)c1cccc(O)c1 | 0.4 mg/kg | 0.71 mg/kg |  | 3.8 mg/kg | 0.1 µM | 0.082 µM |  |  | 
23 | C[C@H]1CN(CCCCc2cccs2)CC[C@@]1(C)c1cccc(O)c1 | 0.16 mg/kg | 0.43 mg/kg |  | 3.3 mg/kg | 0.069 µM | 0.023 µM |  |  | 
24 | C[C@H]1CN(CCC(=O)c2ccccc2)CC[C@@]1(C)c1cccc(O)c1 (stereo in doubt; 6) [listing 1 of 2 here] |  |  | 0.0054 µM |  |  |  | 0.208 µM |  | 

Row | Compound | AD50 [1] | AD50 [2] | Ki [3] | AD50 [4] | Ki [5] | Ki [6] | Ki [7] | AD50 [8] | Ki [9]
25 | C[C@H]1CN(CCCOc2ccccc2)CC[C@@]1(C)c1cccc(O)c1 | > 1.25 mg/kg | > 1.25 mg/kg | 0.001 µM | 8.4 mg/kg |  |  | 0.061 µM |  | 
26 | C[C@H]1CN(CCCc2cccc(Cl)c2)CC[C@@]1(C)c1cccc(O)c1 | 0.76 mg/kg | > 1.25 mg/kg |  | 11 mg/kg | 0.1 µM | 0.089 µM |  |  | 
27 | Cc1ccc(CCN2CC[C@@](C)(c3cccc(O)c3)[C@@H](C)C2)cc1 | > 1.25 mg/kg | > 1.25 mg/kg |  | 11 mg/kg | 0.095 µM | 0.052 µM |  |  | 
28 | C[C@H]1CN(CCCCc2ccccc2)CC[C@@]1(C)c1cccc(O)c1 | 0.28 mg/kg | > 1.25 mg/kg | 0.002 µM | 4.1 mg/kg |  |  |  |  | 
29 | C[C@H]1CN(CCCc2ccccc2)CC[C@@]1(C)c1cccc(O)c1 | 2.4 mg/kg |  | 0.00069 µM | 1.1 mg/kg |  |  | 0.015 µM |  | 
30 | CCCCCCN1CC[C@@](C)(c2cccc(O)c2)[C@@H](C)C1 | 0.052 mg/kg | 0.11 mg/kg | 0.00029 µM | 0.7 mg/kg |  |  |  |  | 
31 | CCCCCN1CC[C@@](C)(c2cccc(O)c2)[C@@H](C)C1 | 0.37 mg/kg |  | 0.0043 µM | 0.69 mg/kg |  |  |  |  | 
32 | C[C@H]1CN(CCC(O)c2cccs2)CC[C@@]1(C)c1cccc(O)c1 (stereo partly drawn) | 0.07 mg/kg | 0.14 mg/kg | 0.0005 µM | 1.4 mg/kg |  |  | 0.0117 µM |  | 
33 | C[C@H]1CN(CCCc2ccsc2)CC[C@@]1(C)c1cccc(O)c1 |  |  |  |  |  | 0.00026 µM | 0.01 µM |  | 
34 | Cc1ccccc1CCCN1CC[C@@](C)(c2cccc(O)c2)[C@@H](C)C1 | 0.05 mg/kg | 0.09 mg/kg | 0.00062 µM | 1.4 mg/kg |  |  | 0.0089 µM |  | 
35 | C=CCN1CC[C@@](C)(c2cccc(O)c2)[C@@H](C)C1 | 1.3 mg/kg | > 10 mg/kg | 0.016 µM |  |  |  | 0.313 µM |  | 
36 | C[C@H]1CN(CC2CCCO2)CC[C@@]1(C)c1cccc(O)c1 (stereo partly drawn) | 0.6 mg/kg | 0.75 mg/kg |  | 3.2 mg/kg | 0.06 µM | 0.026 µM |  |  | 
37 | C[C@H]1CN(CCC(O)c2ccccc2)CC[C@@]1(C)c1cccc(O)c1 (stereo partly drawn) |  |  | 0.00096 µM |  |  |  | 0.0125 µM |  | 
38 | C[C@H]1CN(CCCc2cccs2)CC[C@@]1(C)c1cccc(O)c1 (stereo in doubt; 41) [listing 2 of 2 here] |  |  | 0.00056 µM |  |  |  | 0.0061 µM |  | 
39 | C[C@H]1CN(CCc2cccc(Cl)c2)CC[C@@]1(C)c1cccc(O)c1 | 0.44 mg/kg | 0.38 mg/kg | 0.0003 µM | 3.6 mg/kg |  |  |  |  | 
40 | C[C@H]1CN(CCc2ccncc2)CC[C@@]1(C)c1cccc(O)c1 | > 1.25 mg/kg | > 1.25 mg/kg |  | 14 mg/kg | 0.099 µM | 0.054 µM |  |  | 
41 | Cc1cccc(CCCN2CC[C@@](C)(c3cccc(O)c3)[C@@H](C)C2)c1 | > 1.25 mg/kg | > 0.32 mg/kg | 0.0028 µM | 10 mg/kg |  |  |  |  | 
42 | C[C@H]1CN(Cc2ccccc2)CC[C@@]1(C)c1cccc(O)c1 | 0.29 mg/kg | 0.45 mg/kg |  | 2.5 mg/kg | 0.089 µM | 0.065 µM |  |  | 
43 | C[C@H]1CN(CCC(=O)c2ccccc2)CC[C@@]1(C)c1cccc(O)c1 (stereo in doubt; 6) [listing 2 of 2 here] | 0.14 mg/kg | 4.5 mg/kg |  | 3.2 mg/kg |  |  |  |  | 
44 | Cc1ccccc1CCN1CC[C@@](C)(c2cccc(O)c2)[C@@H](C)C1 | 0.19 mg/kg | 0.33 mg/kg |  | 0.5 mg/kg | 0.1 µM | 0.09 µM |  |  | 0.0075 µM
45 | C[C@H]1CN(CCc2ccccc2Cl)CC[C@@]1(C)c1cccc(O)c1 | 0.31 mg/kg | 0.51 mg/kg | 0.0035 µM | 3.4 mg/kg |  |  |  |  | 
46 | C[C@H]1CN(CCOc2ccccc2)CC[C@@]1(C)c1cccc(O)c1 | 0.14 mg/kg | > 40 mg/kg | 0.0013 µM | 3 mg/kg |  |  | 0.057 µM |  | 
47 | C[C@H]1CN(Cc2ccco2)CC[C@@]1(C)c1cccc(O)c1 | 0.71 mg/kg | 1.35 mg/kg | 0.0058 µM |  |  |  | 0.071 µM |  | 
48 | C[C@H]1CN(CCc2cccs2)CC[C@@]1(C)c1cccc(O)c1 | 0.25 mg/kg | 0.25 mg/kg | 0.0053 µM | 3.8 mg/kg |  |  |  |  | 
